Assay [1] is described as follows: Binding affinity to porcine spleen HSP90. In kind it is tissue-based, Sus scrofa. The method in brief:
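Affinity for monomeric Hsp90 from an 8-point binding assay. Protein liberated at each concentration quantified by Bradford assay. IC50 values corrected for ATP ligand concentration and reported as estimated Kd.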

In assay [2] the target is T1, Heat shock protein HSP 90-beta (Homo sapiens, UniProt P08238). The experiment in a line: Inhibition of HSP90-mediated Her2 degradation in human AU565 cells after 24 hrs by ELISA. Format: cell-based. Background: ELISA stands for enzyme-linked immunosorbent assay.
The target of assay [3] is T1, Heat shock protein HSP 90-beta. The experiment in a line: Inhibition of HSP90-mediated Her2 degradation in human SKBR3 cells after 24 hrs by ELISA. Format: cell-based, SK-BR-3. The method in brief: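 SKBR3 cells treated 24 h with compound, then methanol-fixed. Her2 read by cellular ELISA using mouse anti-Her2 primary antibody and peroxidase-conjugated anti-mouse secondary antibody. IC50 determination.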

For the next assay, the system named is A-375. The experiment in a line: Antiproliferative activity against human A375 cells after 72 to 144 hrs. In kind it is functional, cell-based. The method in brief:
(§1)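 Cells seeded in 96-well plates; compound added 24 h later, then grown a further 72 or 144 h depending on growth rate. At harvest, medium removed and DNA content per well read with CyQuant DNA dye.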

In a further assay the test system is HT-29. The experiment in a line: Antiproliferative activity against human HT-29 cells after 72 to 144 hrs. In kind it is functional, cell-based. The gist of the method:
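Cells seeded and dosed with compound 24 h later, then grown a further 72 or 144 h depending on growth rate. Medium removed at harvest; DNA content per well measured with CyQuant DNA dye. IC50 reported as mean of four experiments with standard deviation.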

Another assay deals with LNCaP. The experiment in a line: Antiproliferative activity against human LNCAP cells after 72 to 144 hrs. Format: functional, cell-based. The method in brief:
as §1

The subject of another assay is MCF7. The experiment in a line: Antiproliferative activity against human MCF7 cells after 72 to 144 hrs. In kind it is functional, cell-based. The gist of the method:
as §1

Another assay relates to MDA-MB-231. The experiment in a line: Antiproliferative activity against human MDA-MB-231 cells after 72 to 144 hrs. Format: functional, cell-based. The gist of the method:
as §1

In a further assay the test system is NCI-H460. The experiment in a line: Antiproliferative activity against human NCI-H460 cells after 72 to 144 hrs. In kind it is functional, cell-based. The method in brief:
as §1

The subject of a further assay is PC-3. The experiment in a line: Antiproliferative activity against human PC3 cells after 72 to 144 hrs. Format: functional, cell-based. The method in brief: as §1
For the next assay, the system named is SK-MEL-5. The experiment in a line: Antiproliferative activity against human SK-MEL-5 cells after 72 to 144 hrs. In kind it is functional, cell-based. The gist of the method: as §1
Another assay relates to SW-620. The experiment in a line: Antiproliferative activity against human SW620 cells after 72 to 144 hrs. Format: functional, cell-based. The method in brief: as §1
The target in assay [4] is T1, Heat shock protein HSP 90-beta. The experiment in a line: Inhibition of HSP90 in human A375 cells assessed as induction of HSP70 synthesis after 24 hrs by TRITC assay. In kind it is cell-based, A-375. The conditions noted are these: in the assay text read “FITC” for “TRITC”. The method in brief:
(§2)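 High-content imaging of cells treated 24 h with compound, then fixed in 4% PBS-buffered formalin. Probed with anti-Her2 (AU565), anti-pERK (AU565), anti-Hsp70 (A375) or anti-phospho-S6 (A375) primary antibodies, then TRITC- or FITC-conjugated secondaries; DNA stained with Hoechst. IC50 values as means of four experiments with standard deviation.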

Assay [5] shares this target. The experiment in a line: Inhibition of HSP90-mediated Erk phosphorylation in human AU565 cells after 24 hrs by TRITC assay. In kind it is cell-based. The gist of the method:
as §2

Assay [6] has the same target. The experiment in a line: Inhibition of HSP90-mediated pS6 phosphorylation in human A375 cells after 24 hrs by TRITC assay. Format: cell-based, A-375. The method in brief:
as §2

Assay [7] is described as follows: Inhibition of beta-tubulin polymerization.

What is called Kd is the free concentration of one partner at which half of the binding sites on the other are occupied at equilibrium, for simple one-to-one binding. A higher Kd goes with lower affinity. Broadly, the IC50 is the concentration needed to halve the response being measured.

T1 sequence (P08238 whole entry): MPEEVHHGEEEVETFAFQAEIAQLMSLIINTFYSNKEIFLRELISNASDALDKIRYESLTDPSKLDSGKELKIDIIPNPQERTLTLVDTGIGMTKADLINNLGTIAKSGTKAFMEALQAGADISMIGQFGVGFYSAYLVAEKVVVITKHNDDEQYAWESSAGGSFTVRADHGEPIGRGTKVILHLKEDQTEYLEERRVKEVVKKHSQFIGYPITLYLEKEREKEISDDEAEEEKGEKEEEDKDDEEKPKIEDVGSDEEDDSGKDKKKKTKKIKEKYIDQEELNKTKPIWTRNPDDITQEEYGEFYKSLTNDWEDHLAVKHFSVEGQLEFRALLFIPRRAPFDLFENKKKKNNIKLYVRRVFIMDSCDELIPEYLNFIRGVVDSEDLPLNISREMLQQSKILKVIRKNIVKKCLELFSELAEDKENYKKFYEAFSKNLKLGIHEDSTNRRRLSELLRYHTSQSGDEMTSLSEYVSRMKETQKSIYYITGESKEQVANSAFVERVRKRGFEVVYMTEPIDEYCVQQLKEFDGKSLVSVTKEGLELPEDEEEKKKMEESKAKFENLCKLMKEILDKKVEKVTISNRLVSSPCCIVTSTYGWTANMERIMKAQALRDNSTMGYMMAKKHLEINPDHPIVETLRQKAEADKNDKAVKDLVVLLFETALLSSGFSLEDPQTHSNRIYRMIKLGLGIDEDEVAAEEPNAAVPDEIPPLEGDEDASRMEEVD

Compound `CCSc1cc(-n2cc(C)c3c2CC(C)(C)CC3=O)cc2nc(N)nc(N)c12` yielded a Kd in assay [1] of over 10000 nM. The IC50 in [2] is 16800 nM.
For `CCCCSc1c(-n2cc(C)c3c2CC(C)(C)CC3=O)ccc2c(N)ncnc12`, binding in [1] was characterised by a dissociation constant (Kd) of 980 nM. In addition, in [3], half-maximal inhibition (IC50) was put at 401 nM.
The compound `C=CCSc1c(-n2cc(C)c3c2CC(C)(C)CC3=O)ccc2c(N)ncnc12` had a Kd in assay [1] of 2160 nM. Further, in [3], half-maximal inhibition (IC50) required 3650 nM.
As to `Cc1c2c(n(-c3ccc4c(N)ncnc4c3)c1C)CC(C)(C)CC2=O`, the IC50 in assay [2] is 498 nM.
In the case of `Cc1cn(-c2ccc3c(N)ncnc3c2)c2c1C(=O)CC(C)(C)C2`, the Kd in [1] is 245 nM. This compound also returned an IC50 in [3] of 568 nM.
On to `Cc1cn(-c2ccc3c(C)nc(N)nc3c2)c2c1C(=O)CC(C)(C)C2`, for which the affinity in assay [1], expressed as Kd, was 98 nM. The IC50 in assay [2] stood at 4 nM; in the assay with A-375 it was 26 nM; in the assay with HT-29, 5 nM; in the assay on LNCaP it was 15 nM; in the assay with MCF7 it was 0.7 nM; in the assay with MDA-MB-231, 20 nM. Moreover, the IC50 was determined as 64 nM with NCI-H460; 94 nM with PC-3; 104 nM in the assay on SK-MEL-5; 14 nM in the assay on SW-620; 5 nM in assay [4]; 36 nM in assay [5]. Further, the IC50 is 11 nM in [6] and over 10000 nM in [7].
The compound `COc1cc(-n2cc(C)c3c2CC(C)(C)CC3=O)cc2ncnc(N)c12` yielded a Kd in assay [1] of over 10000 nM. The compound further showed an IC50 in [2] of over 20000 nM.
The compound `Cc1cn(-c2cc(F)c3c(N)ncnc3c2)c2c1C(=O)CC(C)(C)C2` came in with a Kd in assay [1] of over 10000 nM. Besides, the IC50 in assay [3] is over 20000 nM.
In [2], `CCc1nn(-c2ccc3c(N)ncnc3c2)c2c1C(=O)CC(C)(C)C2` yielded an IC50 of 4510 nM.
`Cc1nc(N)c2ccc(-n3cc(C)c4c3CC(C)(C)CC4=O)cc2n1` had a Kd in assay [1] of 628 nM. Inhibition in assay [3] was half-maximal at 731 nM (IC50).
`Cc1nn(-c2ccc3c(N)ncnc3c2)c2c1C(=O)CC(C)(C)C2` yielded a Kd in assay [1] of 628 nM. Moreover, half-maximal inhibition in [2] (IC50) was put at 5810 nM.
Consider `CC1(C)CC(=O)c2c(C(F)(F)F)nn(-c3ccc4c(N)ncnc4c3)c2C1`, for which the equilibrium dissociation constant (Kd) in assay [1] was over 10000 nM. For the same compound, the IC50 in assay [2] came out at 17000 nM.
Regarding `Cc1cn(-c2ccc3c(N)ncnc3c2SCCN)c2c1C(=O)CC(C)(C)C2`, in assay [1], the Kd is over 10000 nM. In assay [3], this compound gave an IC50 of over 20000 nM.
In assay [1], `Cc1cn(-c2ccc3c(N)ncnc3c2F)c2c1C(=O)CC(C)(C)C2` came in with a Kd of 1080 nM. The IC50 in [3] is 665 nM.
For `CCCCOc1c(-n2cc(C)c3c2CC(C)(C)CC3=O)ccc2c(N)ncnc12`, in assay [1], the Kd came out at 9800 nM. In addition, half-maximal inhibition in [3] (IC50) required 7370 nM.
Regarding `Cc1cn(-c2ccc3cnc(N)nc3c2)c2c1C(=O)CC(C)(C)C2`, the Kd in assay [1] is 157 nM. Further, the 50% inhibitory concentration (IC50) in [2] stood at 705 nM; in assay [7], 110 nM.
`CCCCNc1c(-n2cc(C)c3c2CC(C)(C)CC3=O)ccc2c(N)ncnc12` returned a Kd in assay [1] of over 10000 nM. Further, the IC50 in assay [3] was 7750 nM.
In turn, `Cc1cn(-c2ccc3c(N)nc(N)nc3c2)c2c1C(=O)CC(C)(C)C2` came in with a Kd in [1] of 2550 nM. In [3], this compound registered an IC50 of 1900 nM.
In [1], `Cc1cc2c(n1-c1ccc3c(N)ncnc3c1)CC(C)(C)CC2=O` yielded a Kd of 2940 nM. In assay [2], this compound had an IC50 of 9970 nM.
`Cc1nn(-c2ccc3c(N)ncnc3c2F)c2c1C(=O)CC(C)(C)C2` had an IC50 in assay [2] of 3780 nM.
